We go through eight molecules from ChEMBL document CHEMBL3085628, “Identification of CB1/CB2 ligands from Zanthoxylum bungeanum” (J Nat Prod, 2013).

For experiment [1], the species on record is Homo sapiens. Put plainly: Selectivity ratio of IC50 for human CB1 receptor to IC50 for human CB2 receptor.
In experiment [2] the target is T1, Cannabinoid receptor 2 (Homo sapiens, UniProt P34972). In words: Inhibition of human CB2 receptor internalization expressed in CHO cells assessed as inhibition of [3H]-CP55940 uptake preincubated for 1 hr followed by radioligand addition measured after 1 hr by liquid scintillation counting analysis relative to control. The class given is cell-based. The arrangement: concentration or dose not given beside the values. To be noted: concentration not given here. A digest of the protocol:
(§1)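 CHO cells stably expressing human CB1 or CB2 grown 24 h at 2.0 × 10^5 cells/mL in DMEM/F12 with 10% FBS. They were preincubated 1 h with serial dilutions (top 5.0 μM for CB1, 10 μM for CB2; DMSO <0.1% final), then given 1 h 10 nM [3H]-Win 55,212-2 (CB1) or 2 nM [3H]-CP 55,940 (CB2). Cells were washed, NaOH-lysed and scintillation-counted. Uptake normalized to no-compound wells; sigmoid fit; mean ± SE, n = 6.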

The target of experiment [3] is T1, Cannabinoid receptor 2. In words: Displacement of [3H]-CP55940 from human CB2 receptor expressed in CHO cells preincubated for 1 hr followed by radioligand addition measured after 1 hr by liquid scintillation counting analysis. The class given is cell-based. In a few lines:
as §1

Experiment [4] addresses T2, Cannabinoid receptor 1 (Homo sapiens, UniProt P21554). In words: Inhibition of human CB1 receptor internalization expressed in CHO cells assessed as inhibition of [3H]-Win55212-2 uptake preincubated for 1 hr followed by radioligand addition measured after 1 hr by liquid scintillation counting analysis relative to control. Also noted: concentration or dose not given beside the values. The class given is cell-based. To be noted: concentration not given here. In a few lines: as §1

Experiment [5] has as its target T2, Cannabinoid receptor 1. Put plainly: Displacement of [3H]-Win55212-2 from human CB1 receptor expressed in CHO cells preincubated for 1 hr followed by radioligand addition measured after 1 hr by liquid scintillation counting analysis. Type of experiment: cell-based. A digest of the protocol:
as §1
A general note: Loss of bound radioactivity is the signal in a displacement assay; it reports binding, not function.

For experiment [6], the target named is T1, Cannabinoid receptor 2. Put plainly: Agonist activity at CB2 receptor (unknown origin) at 10 uM after 90 to 180 mins by beta-arrestin assay relative to control.
For experiment [7], the target named is T3, Follicle-stimulating hormone receptor (Homo sapiens) (UniProt P23945).
T3 sequence (whole entry): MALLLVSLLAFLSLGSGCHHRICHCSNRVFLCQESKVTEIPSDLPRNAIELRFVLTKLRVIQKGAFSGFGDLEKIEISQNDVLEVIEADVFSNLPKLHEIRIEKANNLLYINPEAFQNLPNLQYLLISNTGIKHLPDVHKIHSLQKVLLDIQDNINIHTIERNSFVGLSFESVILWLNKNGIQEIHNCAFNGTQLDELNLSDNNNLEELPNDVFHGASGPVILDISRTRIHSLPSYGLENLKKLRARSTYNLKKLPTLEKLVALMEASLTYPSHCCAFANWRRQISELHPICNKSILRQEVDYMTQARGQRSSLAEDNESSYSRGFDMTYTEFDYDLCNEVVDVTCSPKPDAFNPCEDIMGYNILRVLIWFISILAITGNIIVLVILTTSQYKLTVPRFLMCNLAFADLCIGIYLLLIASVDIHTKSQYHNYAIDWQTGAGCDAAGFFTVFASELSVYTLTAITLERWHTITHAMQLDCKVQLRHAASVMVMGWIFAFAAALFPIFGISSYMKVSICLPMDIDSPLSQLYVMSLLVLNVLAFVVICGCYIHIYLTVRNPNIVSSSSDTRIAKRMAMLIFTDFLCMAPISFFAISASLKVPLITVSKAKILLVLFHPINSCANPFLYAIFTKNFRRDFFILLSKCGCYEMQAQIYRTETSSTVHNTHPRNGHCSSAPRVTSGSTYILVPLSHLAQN
Put plainly: Antagonist activity at FSHR (unknown origin) at 10 uM after 3 to 5 hrs by beta-arrestin assay relative to control.

The target of experiment [8] is T2, Cannabinoid receptor 1. In words: Antagonist activity at CB1 receptor (unknown origin) at 10 uM after 3 to 5 hrs by beta-arrestin assay relative to control.
Experiment [9] addresses T4, Prolactin-releasing peptide receptor (Homo sapiens) (UniProt P49683).
T4 sequence (whole entry): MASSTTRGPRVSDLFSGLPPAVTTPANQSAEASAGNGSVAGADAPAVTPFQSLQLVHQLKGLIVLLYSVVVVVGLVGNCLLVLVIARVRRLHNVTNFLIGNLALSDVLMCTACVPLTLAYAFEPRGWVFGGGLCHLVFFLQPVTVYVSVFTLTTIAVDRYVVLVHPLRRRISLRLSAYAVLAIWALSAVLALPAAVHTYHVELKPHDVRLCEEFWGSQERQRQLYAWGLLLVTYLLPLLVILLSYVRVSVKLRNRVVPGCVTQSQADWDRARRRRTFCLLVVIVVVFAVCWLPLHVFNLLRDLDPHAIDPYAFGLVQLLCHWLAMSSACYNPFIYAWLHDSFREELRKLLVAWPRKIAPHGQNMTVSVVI
Put plainly: Antagonist activity at PRLHR (unknown origin) at 10 uM after 3 to 5 hrs by beta-arrestin assay relative to control.

For experiment [10], the target named is T1, Cannabinoid receptor 2. Put plainly: Antagonist activity at CB2 receptor (unknown origin) at 10 uM after 3 to 5 hrs by beta-arrestin assay relative to control.
For experiment [11], the target named is Prostaglandin E2 receptor EP2 subtype (Homo sapiens) (UniProt P43116). Put plainly: Agonist activity at PTGER2 (unknown origin) at 10 uM after 90 to 180 mins by beta-arrestin assay relative to control.
For experiment [12], the target named is T5, Relaxin-3 receptor 1 (Homo sapiens) (UniProt Q9NSD7).
T5 sequence (whole entry): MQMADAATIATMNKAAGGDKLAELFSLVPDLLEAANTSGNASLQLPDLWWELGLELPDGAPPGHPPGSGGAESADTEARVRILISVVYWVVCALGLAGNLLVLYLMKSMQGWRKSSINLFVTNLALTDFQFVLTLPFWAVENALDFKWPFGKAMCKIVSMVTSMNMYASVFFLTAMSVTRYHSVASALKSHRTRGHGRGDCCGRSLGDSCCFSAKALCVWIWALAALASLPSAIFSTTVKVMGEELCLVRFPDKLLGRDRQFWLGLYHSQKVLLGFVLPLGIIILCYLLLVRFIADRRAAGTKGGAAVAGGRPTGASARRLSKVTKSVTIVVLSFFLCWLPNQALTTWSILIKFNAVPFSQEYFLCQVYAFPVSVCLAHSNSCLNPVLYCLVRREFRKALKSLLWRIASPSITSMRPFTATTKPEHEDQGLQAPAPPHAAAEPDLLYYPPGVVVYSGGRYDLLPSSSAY
In words: Agonist activity at RXFP3 (unknown origin) at 10 uM after 90 to 180 mins by beta-arrestin assay relative to control.

Experiment [13] has as its target Histamine H4 receptor (Homo sapiens) (UniProt Q9H3N8). Put plainly: Agonist activity at HRH4 (unknown origin) at 10 uM after 90 to 180 mins by beta-arrestin assay relative to control.
Experiment [14] deals with T6, G-protein coupled receptor 151 (Homo sapiens) (UniProt Q8TDV0).
T6 sequence (whole entry): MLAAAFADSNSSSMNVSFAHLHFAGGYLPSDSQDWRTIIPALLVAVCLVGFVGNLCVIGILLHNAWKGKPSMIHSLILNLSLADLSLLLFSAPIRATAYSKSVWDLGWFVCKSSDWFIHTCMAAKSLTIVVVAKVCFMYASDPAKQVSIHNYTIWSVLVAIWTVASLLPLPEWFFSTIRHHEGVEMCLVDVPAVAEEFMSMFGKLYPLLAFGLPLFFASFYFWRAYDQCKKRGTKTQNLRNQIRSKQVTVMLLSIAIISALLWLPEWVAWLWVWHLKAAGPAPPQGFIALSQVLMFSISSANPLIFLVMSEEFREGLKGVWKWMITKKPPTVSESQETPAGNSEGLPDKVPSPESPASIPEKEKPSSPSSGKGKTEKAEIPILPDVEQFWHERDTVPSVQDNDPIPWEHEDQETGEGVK
In words: Agonist activity at GPR151 (unknown origin) expressed in CHO-K1 cells at 10 uM after 90 to 180 mins by beta-arrestin assay relative to control. Type of experiment: cell-based.

The target in experiment [15] is T7, Probable G-protein coupled receptor 132 (Homo sapiens) (UniProt Q9UNW8).
T7 sequence (whole entry): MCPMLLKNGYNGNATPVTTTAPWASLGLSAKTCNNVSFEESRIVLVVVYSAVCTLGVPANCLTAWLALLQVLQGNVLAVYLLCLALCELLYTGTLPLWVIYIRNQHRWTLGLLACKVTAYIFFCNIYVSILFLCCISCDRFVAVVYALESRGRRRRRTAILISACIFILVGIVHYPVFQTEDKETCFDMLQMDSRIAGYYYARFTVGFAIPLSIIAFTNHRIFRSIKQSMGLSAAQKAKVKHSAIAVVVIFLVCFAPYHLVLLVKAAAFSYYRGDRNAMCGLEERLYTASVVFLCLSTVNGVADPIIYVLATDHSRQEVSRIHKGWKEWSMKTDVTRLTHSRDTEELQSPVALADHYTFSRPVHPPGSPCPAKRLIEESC
In words: Agonist activity at GPR132 (unknown origin) expressed in CHO-K1 cells at 10 uM after 90 to 180 mins by beta-arrestin assay relative to control. Type of experiment: cell-based.

For experiment [16], the target named is G-protein coupled receptor 55 (Homo sapiens) (UniProt Q9Y2T6). Put plainly: Agonist activity at GPR55 (unknown origin) expressed in CHO-K1 cells at 10 uM after 90 to 180 mins by beta-arrestin assay relative to control. Type of experiment: cell-based.
The target in experiment [17] is T3, Follicle-stimulating hormone receptor (Homo sapiens). In words: Agonist activity at FSHR (unknown origin) at 10 uM after 90 to 180 mins by beta-arrestin assay relative to control.
For experiment [18], the target named is T4, Prolactin-releasing peptide receptor (Homo sapiens). In words: Agonist activity at PRLHR (unknown origin) at 10 uM after 90 to 180 mins by beta-arrestin assay relative to control.
For experiment [19], the target named is T2, Cannabinoid receptor 1. In words: Agonist activity at CB1 receptor (unknown origin) at 10 uM after 90 to 180 mins by beta-arrestin assay relative to control.
Experiment [20] deals with T1, Cannabinoid receptor 2. In words: Agonist activity at CB2 receptor (unknown origin) after 90 to 180 mins by beta-arrestin assay.

T1 sequence (P34972 whole entry): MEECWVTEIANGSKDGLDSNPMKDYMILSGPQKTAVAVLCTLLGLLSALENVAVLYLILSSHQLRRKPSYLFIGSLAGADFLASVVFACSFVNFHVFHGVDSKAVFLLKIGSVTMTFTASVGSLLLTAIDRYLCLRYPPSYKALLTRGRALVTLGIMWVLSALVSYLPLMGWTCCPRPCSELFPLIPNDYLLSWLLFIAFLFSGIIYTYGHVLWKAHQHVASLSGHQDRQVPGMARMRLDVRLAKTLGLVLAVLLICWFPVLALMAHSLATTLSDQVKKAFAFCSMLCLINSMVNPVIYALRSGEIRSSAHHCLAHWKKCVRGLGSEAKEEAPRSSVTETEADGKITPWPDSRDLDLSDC
T2 sequence (P21554 whole entry): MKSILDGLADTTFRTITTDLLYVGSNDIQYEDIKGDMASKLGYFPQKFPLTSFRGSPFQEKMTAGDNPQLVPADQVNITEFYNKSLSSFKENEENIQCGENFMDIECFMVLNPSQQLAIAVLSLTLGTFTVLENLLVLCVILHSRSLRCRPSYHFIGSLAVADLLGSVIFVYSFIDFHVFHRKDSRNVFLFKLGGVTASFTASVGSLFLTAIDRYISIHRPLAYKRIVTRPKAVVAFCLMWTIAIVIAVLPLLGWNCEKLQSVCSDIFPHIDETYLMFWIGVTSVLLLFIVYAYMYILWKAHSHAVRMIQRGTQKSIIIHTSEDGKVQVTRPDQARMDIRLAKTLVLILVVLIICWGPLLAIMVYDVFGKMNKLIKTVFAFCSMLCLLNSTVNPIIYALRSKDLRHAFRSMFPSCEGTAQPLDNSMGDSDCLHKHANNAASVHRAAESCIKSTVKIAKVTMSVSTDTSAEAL
Sequence of G-protein coupled receptor 55 (Homo sapiens) (Q9Y2T6 whole entry): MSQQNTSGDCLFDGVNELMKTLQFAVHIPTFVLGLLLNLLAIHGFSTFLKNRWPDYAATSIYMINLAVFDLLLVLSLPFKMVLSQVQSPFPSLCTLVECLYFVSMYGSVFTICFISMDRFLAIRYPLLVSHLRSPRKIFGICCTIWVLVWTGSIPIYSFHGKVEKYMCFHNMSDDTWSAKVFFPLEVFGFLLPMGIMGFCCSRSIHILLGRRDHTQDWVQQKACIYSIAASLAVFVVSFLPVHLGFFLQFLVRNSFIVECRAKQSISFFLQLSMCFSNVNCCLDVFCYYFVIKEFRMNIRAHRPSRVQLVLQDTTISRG
Sequence of Histamine H4 receptor (Homo sapiens) (Q9H3N8 whole entry): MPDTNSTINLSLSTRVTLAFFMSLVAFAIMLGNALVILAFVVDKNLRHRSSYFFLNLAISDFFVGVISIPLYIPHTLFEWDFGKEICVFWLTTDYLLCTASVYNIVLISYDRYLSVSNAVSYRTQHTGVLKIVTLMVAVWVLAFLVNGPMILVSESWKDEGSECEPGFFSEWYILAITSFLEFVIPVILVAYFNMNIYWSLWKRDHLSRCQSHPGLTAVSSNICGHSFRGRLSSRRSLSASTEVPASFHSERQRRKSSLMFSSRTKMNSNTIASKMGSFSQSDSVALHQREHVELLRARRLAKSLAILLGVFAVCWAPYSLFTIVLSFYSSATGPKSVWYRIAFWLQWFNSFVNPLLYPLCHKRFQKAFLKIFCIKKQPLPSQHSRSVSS
Sequence of Prostaglandin E2 receptor EP2 subtype (Homo sapiens) (P43116 whole entry): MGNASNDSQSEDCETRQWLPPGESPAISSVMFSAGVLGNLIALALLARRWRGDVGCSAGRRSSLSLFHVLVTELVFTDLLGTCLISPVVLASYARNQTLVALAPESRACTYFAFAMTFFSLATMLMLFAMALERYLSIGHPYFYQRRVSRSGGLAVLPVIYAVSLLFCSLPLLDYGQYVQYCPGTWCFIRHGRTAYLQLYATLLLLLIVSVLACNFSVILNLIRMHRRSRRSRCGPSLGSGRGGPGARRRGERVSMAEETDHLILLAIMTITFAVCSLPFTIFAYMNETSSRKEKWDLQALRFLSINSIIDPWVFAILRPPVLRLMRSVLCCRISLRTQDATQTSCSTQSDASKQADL

For the molecule `C/C=C/C=C/C=C\CC/C=C/C=C/C(=O)NCC(C)(C)O`, the Ratio IC50 in experiment [1] worked out at 0.9. The inhibition (commonly how much of the control response was suppressed) in [2] is 65%; in experiment [4], 31%. The IC50 (usually the concentration at which inhibition is half-maximal) in experiment [3] was 197 nM; in experiment [5], 184 nM.

Turning to `C/C=C/C=C/C=C/CC/C=C/C(=O)NCC(C)(C)O`, the IC50 was found to be 131 nM in experiment [3] and 9 nM in experiment [5].

On to `C/C=C/C=C/C=C\CC/C=C/C(=O)NCC(C)(C)O`, for which the IC50 in [3] is 59 nM; in experiment [5] it was 7400 nM.

Regarding `CC/C=C/C/C=C\CC/C=C/C=C/C(=O)NCC(C)(C)O`, the Ratio IC50 in experiment [1] stood at 0.26. The values for the inhibition in experiment [2] and in experiment [4] were 62% and 45%, respectively. Further, the IC50 in [3] was determined as 9100 nM; in [5], 2400 nM.

Take `C/C=C/C=C/C=C/CC/C=C/C=C/C(=O)NCC(C)C`: the % activity in experiment [6] was determined as 64%. Further, the inhibition in experiment [7] turned out to be 68%; in [8], 72%; in experiment [9], 52%; in experiment [10], 15%; in experiment [2] it was 57%; in experiment [4], 37%. The Activity in experiment [11] worked out at 7%; in [12], 18%; in [13], 18%; in [14] it was 76%; in experiment [15] it was 61%; in experiment [16], 67%. The Activity in experiment [17], in [18] and in [19] was 5% each time. For the same molecule, in experiment [20], the EC50 (as a rule, the concentration that produces a half-maximal response) worked out at 41.7 nM. Moreover, in [1], the Ratio IC50 came to 0.15. Also, the IC50 in [3] worked out at 664 nM; in experiment [5], 100 nM.

Turning to `C/C=C/C=C/C=C\CC/C=C/C(=O)NCC(C)(O)CO` (centres undefined), in [1], the Ratio IC50 turned out to be 0.24. Also, the figures for the inhibition in experiment [2] and in [4] were 65% and 76%, respectively. For the same molecule, the IC50 in experiment [3] came to 168 nM; in experiment [5] it was 41 nM.

Take `C/C=C/C=C/C=C/CC/C=C/C=C/C(=O)NCC(C)(C)O`: the Ratio IC50 in experiment [1] is 6.2. Also, the figures for the inhibition in experiment [2] and in experiment [4] were 34% and 39%, respectively. For the same molecule, the IC50 in [3] is 224 nM; in [5], 1390 nM.

Take `CCCCCCCCC/C=C/C=C/C(=O)NCC(C)(C)O` [TETRAHYDROBUNGEANOOL]: the Ratio IC50 in [1] was 2560. Moreover, the results for the inhibition in experiment [2] and in experiment [4] were 73% and 30%, respectively. Moreover, the IC50 in [3] is 2 nM; in experiment [5], 4600 nM.
